Measured values published in publication PMC5308917 (Science translational medicine, 2017).
Where no end group is shown, it is not given here.

Tests used:
[1] = tested on: VEGF-induced vascular leakage; assay: VEGF-induced leakage in rabbit eyes; type: in vivo, rabbit (Dutch Belted)
Summary of the method: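 A single intravitreous dose of test compound (50 μg) or comparator (500 μg) was given in one eye, with vehicle in the fellow eye. VEGF (10 μg) was injected into both eyes on day 23, VFP done day 30, eyes rescanned without fluorescein day 43, VEGF (10 μg) reinjected both eyes day 53, VFP day 60. For VFP, 15 mg sodium fluorescein was given via ear vein. After 1 h, fluorescence was scanned retina-to-cornea, taking the AUC 5–7 mm in front of the retina.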

[2] = Non-GLP safety studies after intravitreous injection; type: in vivo, rabbit; details: independent Clinical Research Organization
[3] = Fundus photography after intravitreous injection; type: in vivo, rabbit (Dutch Belted)
Summary of the method: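 Rabbits anaesthetized with IM ketamine (25 mg/kg) and xylazine (2.5 mg/kg), pupils dilated with 2.5% phenylephrine, conjunctiva cleaned with 5% povidone-iodine. Intravitreous injection of 50 μg test compound (or 500 μg comparator) in one eye and vehicle in the fellow eye. Fundus photographs taken 2 and 30 days after injection.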

integrin αvβ3 = integrin αvβ3 (Homo sapiens, UniProt P05106+P06756); assay: Fluorescence anisotropy, integrin αvβ3; type: binding
Summary of the method: (§1)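 FAM-labelled test compound (10 nM, dissolved in DMSO; final DMSO 0.0005%) mixed with 0–75 nM soluble recombinant heterodimeric integrin in 50 mM tris pH 7.5, 1 mM CaCl2, 1 mM MgCl2, 100 mM NaCl. Incubated on ice at least 30 min to reach equilibrium. Anisotropy read with vertically polarized excitation at 470 nm, detecting vertical and horizontal emission at 540 nm.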

integrin α5β1 = integrin α5β1 (Homo sapiens, UniProt P05556+P08648); assay: Fluorescence anisotropy, integrin α5β1; type: binding
Summary of the method: as §1

VEGFR2 = assay: Proteasomal inhibition by lactacystin and total VEGFR2; type: cell-based, human; details: 5 μM lactacystin with varying concentrations of AXT107
[4] = target: 5-carboxyfluorescein (5-FAM)-labeled AXT107; assay: fluorescence polarisation

Chain of integrin αvβ3 (P06756 31-992 limits assumed): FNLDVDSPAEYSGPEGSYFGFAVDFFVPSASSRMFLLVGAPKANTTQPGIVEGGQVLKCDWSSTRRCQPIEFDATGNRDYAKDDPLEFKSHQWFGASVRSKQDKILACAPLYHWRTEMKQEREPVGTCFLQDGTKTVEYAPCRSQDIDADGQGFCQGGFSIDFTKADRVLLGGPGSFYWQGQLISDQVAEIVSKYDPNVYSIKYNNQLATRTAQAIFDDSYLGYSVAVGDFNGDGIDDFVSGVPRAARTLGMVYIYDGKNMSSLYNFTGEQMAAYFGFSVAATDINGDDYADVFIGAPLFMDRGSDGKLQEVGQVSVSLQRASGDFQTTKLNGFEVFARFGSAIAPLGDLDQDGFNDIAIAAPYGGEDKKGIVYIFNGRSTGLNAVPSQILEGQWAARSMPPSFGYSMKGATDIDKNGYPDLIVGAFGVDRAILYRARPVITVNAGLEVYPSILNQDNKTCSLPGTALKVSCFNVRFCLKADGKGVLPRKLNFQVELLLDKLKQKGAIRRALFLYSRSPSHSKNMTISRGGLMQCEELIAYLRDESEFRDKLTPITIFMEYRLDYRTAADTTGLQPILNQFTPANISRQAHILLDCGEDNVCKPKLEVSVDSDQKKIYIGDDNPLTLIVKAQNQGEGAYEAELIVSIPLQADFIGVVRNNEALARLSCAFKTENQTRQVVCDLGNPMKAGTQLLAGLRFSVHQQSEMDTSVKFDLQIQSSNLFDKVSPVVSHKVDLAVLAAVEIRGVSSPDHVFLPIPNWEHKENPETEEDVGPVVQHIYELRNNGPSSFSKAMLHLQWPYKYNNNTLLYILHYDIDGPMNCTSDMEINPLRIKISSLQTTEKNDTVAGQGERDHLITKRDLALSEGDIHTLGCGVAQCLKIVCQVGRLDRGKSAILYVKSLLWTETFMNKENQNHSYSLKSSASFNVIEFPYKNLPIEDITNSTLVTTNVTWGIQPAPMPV
Chain of integrin αvβ3 (P05106 27-718 limits assumed): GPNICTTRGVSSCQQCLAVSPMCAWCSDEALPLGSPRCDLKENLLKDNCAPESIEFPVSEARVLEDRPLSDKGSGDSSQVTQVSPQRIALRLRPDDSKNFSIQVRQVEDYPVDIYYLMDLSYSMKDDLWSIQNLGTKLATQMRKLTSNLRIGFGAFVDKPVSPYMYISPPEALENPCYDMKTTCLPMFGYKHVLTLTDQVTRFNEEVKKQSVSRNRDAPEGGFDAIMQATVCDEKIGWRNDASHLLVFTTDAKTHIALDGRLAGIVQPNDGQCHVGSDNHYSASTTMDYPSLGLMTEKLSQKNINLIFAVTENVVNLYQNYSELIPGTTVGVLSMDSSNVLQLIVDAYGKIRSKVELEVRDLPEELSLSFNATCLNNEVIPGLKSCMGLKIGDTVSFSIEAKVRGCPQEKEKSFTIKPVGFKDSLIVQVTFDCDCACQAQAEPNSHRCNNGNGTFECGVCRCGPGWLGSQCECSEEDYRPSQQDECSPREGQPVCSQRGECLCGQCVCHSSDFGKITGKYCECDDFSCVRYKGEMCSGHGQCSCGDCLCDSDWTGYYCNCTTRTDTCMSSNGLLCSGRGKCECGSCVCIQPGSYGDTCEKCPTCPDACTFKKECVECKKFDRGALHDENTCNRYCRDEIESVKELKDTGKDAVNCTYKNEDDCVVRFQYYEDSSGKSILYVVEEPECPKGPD
Chain of integrin α5β1 (P08648 42-995 limits assumed): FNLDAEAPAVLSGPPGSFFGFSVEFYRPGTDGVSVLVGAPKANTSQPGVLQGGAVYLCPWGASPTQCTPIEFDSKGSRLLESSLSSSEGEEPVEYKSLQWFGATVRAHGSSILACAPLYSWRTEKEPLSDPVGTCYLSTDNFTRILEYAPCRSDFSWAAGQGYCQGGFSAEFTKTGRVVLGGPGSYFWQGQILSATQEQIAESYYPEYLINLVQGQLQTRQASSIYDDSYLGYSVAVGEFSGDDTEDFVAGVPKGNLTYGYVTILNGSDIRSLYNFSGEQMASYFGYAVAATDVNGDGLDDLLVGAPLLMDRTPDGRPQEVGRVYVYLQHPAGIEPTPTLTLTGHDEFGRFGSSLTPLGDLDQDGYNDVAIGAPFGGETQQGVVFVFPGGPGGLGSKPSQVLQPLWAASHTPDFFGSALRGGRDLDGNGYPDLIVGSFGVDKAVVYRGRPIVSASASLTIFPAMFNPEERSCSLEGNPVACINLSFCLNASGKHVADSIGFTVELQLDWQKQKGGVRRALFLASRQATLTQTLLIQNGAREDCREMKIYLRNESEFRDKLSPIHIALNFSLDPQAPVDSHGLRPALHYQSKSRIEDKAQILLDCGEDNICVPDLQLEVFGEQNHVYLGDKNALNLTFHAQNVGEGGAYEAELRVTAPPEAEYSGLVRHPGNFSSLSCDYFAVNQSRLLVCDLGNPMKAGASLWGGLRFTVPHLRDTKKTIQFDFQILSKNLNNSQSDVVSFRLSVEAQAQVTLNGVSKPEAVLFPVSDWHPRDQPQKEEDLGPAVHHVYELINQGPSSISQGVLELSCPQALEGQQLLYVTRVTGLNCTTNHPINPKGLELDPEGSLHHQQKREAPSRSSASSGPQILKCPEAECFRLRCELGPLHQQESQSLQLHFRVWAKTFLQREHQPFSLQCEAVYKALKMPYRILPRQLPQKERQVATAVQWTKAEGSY
Chain of integrin α5β1 (P05556 21-728 limits assumed): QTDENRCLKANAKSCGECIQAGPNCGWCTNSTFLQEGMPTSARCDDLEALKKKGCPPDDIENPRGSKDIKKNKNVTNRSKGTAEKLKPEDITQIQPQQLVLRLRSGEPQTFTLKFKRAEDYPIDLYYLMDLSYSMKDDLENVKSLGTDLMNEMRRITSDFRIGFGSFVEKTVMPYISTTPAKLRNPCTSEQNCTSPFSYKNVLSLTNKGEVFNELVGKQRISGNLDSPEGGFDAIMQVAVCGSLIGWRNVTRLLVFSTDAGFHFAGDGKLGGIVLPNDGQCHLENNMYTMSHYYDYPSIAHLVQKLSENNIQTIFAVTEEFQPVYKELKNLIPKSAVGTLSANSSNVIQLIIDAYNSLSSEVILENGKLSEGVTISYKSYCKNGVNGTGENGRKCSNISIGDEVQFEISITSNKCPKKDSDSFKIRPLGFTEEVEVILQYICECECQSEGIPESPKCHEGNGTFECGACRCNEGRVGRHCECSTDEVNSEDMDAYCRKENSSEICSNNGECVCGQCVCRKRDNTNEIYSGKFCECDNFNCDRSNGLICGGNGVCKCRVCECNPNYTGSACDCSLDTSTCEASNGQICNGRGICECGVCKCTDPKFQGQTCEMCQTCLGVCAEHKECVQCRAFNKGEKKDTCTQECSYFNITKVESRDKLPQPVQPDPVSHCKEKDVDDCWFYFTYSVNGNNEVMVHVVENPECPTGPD

aflibercept: a VEGF-neutralizing protein, which is standard care for patients with NVAMD
fluorescein in the mid-vitreous, day 60 (representative VFP scans) ([1]; 50 μg of AXT107 or 500 μg of aflibercept, VEGF rechallenge (10 μg) on day 53): higher levels
leakage remaining at 60 days ([1]; 50 μg of AXT107 versus 500 μg of aflibercept, P < 0.05): 100%
leakage vs fellow eye controls, day 60 (in words) ([1]; 500 μg of aflibercept, VEGF rechallenge (10 μg) on day 53, VFP day 60): not significantly reduced

LRRFSTAPFAFIDINDVINF [AXT107]
intraocular pressure [2]: no increase in intraocular pressure
ocular media in the visual axis [2]: no degradation of the ocular media in the visual axis
retinal toxicity [2]: no retinal toxicity
gel-like depot in inferior vitreous, persistence ([3]; 50 μg intravitreous, 30 days after injection): still present in the same location 30 days after injection
dissipation of gel-like depot ([3]; after intraocular injection, inferior vitreous): slowly dissipates over months
Kd (integrin αvβ3): 1.29 nM
Kd (integrin α5β1): 2.21 nM

CC(=O)N[C@@H](CSC(=O)[C@]1([C@@H](O)C(C)C)NC(=O)[C@H](C)[C@@H]1O)C(=O)O [lactacystin]
AXT107-induced degradation of VEGFR2 (VEGFR2): reduced AXT107-induced degradation of VEGFR2

soluble, recombinant α5β1 heterodimeric integrin (from UniProt P08648 42-1049; P05556 21-728) (complex)
Kd [4]: 2.21 nM

soluble, recombinant αvβ3 heterodimeric integrin (from UniProt P06756 31-1048; P05106 27-718) (complex)
Kd [4]: 1.29 nM
